According to ChEMBL document CHEMBL1921692 (J Med Chem, 2011):
In brackets after ≈: the same amount, converted by molar mass.

Assays:
[1] = Elimination half life in Sprague-Dawley rat at 2 m/kg, iv; assay type: ADME, organism-based; details: in vivo, read-out: beta t1/2
[2] = biological target: T1, Growth hormone secretagogue receptor type 1 (Homo sapiens, UniProt Q92847); assay: Agonist activity at human GRLN receptor expressed in HEK293 cells assessed as calcium binding by Ca2+ bioluminescence aequorin assay; assay type: functional, cell-based
T1 sequence (Q92847 whole entry): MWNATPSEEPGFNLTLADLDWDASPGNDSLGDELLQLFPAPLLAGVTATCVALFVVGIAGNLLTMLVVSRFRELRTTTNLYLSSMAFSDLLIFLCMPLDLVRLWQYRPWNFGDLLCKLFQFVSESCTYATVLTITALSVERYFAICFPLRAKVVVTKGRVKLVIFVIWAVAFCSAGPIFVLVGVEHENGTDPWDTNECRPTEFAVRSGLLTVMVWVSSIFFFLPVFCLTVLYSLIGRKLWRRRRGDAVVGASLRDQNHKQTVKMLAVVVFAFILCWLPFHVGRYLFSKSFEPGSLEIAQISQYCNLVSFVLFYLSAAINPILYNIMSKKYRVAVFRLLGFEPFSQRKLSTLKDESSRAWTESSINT
In short: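 HEK-293 cells expressing human GRLN. Ca2+ bioluminescence read out by aequorin. Duplicate samples, maximum tolerated interassay variability ±10%. Full agonism defined as maximal response >70% of that of octanoylated human ghrelin.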

[3] = Aqueous solubility of the compound; assay type: physicochemical
[4] = Clearance in Sprague-Dawley rat at 2 m/kg, iv; assay type: ADME, organism-based; details: in vivo
[5] = Volume of distribution at steady state in Sprague-Dawley rat at 2 m/kg, iv; assay type: ADME, organism-based; details: in vivo, read-out: Vdss
[6] = biological target: T1, Growth hormone secretagogue receptor type 1; assay: Displacement of [125I-His9]-ghrelin from human GRLN receptor by radioligand binding assay
In short: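 Competitive binding on isolated membranes expressing GRLN, with 125I-His-9 octanoylated ghrelin as radioligand.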

Rattus norvegicus = assay: Induction of gastric emptying in overnight-fasted iv dosed Wistar rat measured after 15 mins by […] analysis; assay type: functional, organism-based, Stomach
In short: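 Overnight-fasted male Wistar rats (200 ± 20 g), N = 5 per point. Compound given IV in 9% 2-hydroxypropyl-β-cyclodextrin together with an oral 2% methylcellulose meal containing 0.05% phenol red (2 mL). Sacrifice 15 min later; phenol red left in stomach read at 560 nm. […] Metoclopramide positive control at 10 mg/kg IV.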

[7] = Cmax in Sprague-Dawley rat at 8 mg/kg, po; assay type: ADME, organism-based; parameters: dose 8 mg/kg, route oral; details: in vivo
In short: (§1)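 Male Sprague−Dawley rats (250 ± 20 g), 3 per compound in a single experiment, gavage 8 mg/kg in physiological saline. Blood taken at 12 time points over 6 h into K3EDTA tubes. Plasma stored at −20 °C, assayed by LC-MS/MS, noncompartmental analysis.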

[8] = AUC (0 to infinity) in Sprague-Dawley rat at 8 mg/kg, po; assay type: ADME, organism-based; parameters: time infinity, dose 8 mg/kg, route oral; details: plasma; in short: as §1
[9] = Oral bioavailability in Sprague-Dawley rat at 8 mg/kg; details: in vivo
[10] = Dissociation constant, pKa of the compound; assay type: physicochemical

| SMILES | EC50 [2] [nM] | Ki [6] [nM] | further results |
| --- | --- | --- | --- |
| C[C@@H]1CN[C@@H](C2CCCCC2)C(=O)N(C)[C@H](C)C(=O)N[C@H](Cc2ccc(F)cc2)C(=O)NCCCc2ccccc2O1 | 49 | 0.38 | half-life [1]: 74 min; solubility [3]: ≤ 10 µg/mL; clearance [4]: 43 mL/min/kg; Vd [5]: 4.7 L/kg |
| CN1CC(=O)N[C@H](Cc2ccccc2)C(=O)NCCCc2ccccc2OCCN[C@@H](CCCCN)C1=O |  | 1100 |  |
| CCC[C@@H]1NCCOc2ccccc2CCCNC(=O)[C@@H](Cc2ccccc2)NC(=O)CN(C)C1=O |  | 68 |  |
| CCCC[C@H]1NC(=O)CN(C)C(=O)[C@H](CCC)NCCOc2ccccc2CCCNC1=O |  | 400 |  |
| C[C@@H]1C(=O)N[C@H](Cc2ccc(F)cc2)C(=O)NCCCc2cc(F)ccc2OCCN[C@@H](C2CC2)C(=O)N1C |  | 58 |  |
| CN1CC(=O)N[C@H](Cc2ccccc2)C(=O)NCCCc2ccccc2OCCN[C@@H](Cc2ccccc2)C1=O |  | 670 |  |
| CC(C)[C@@H]1NC[C@@H](C)Oc2ccccc2CCCNC(=O)[C@@H](Cc2ccc(F)cc2)NC(=O)[C@@H](C)N(C)C1=O |  | 104 | half-life [1]: 34 min; clearance [4]: 40 mL/min/kg; Vd [5]: 2 L/kg |
| CCC[C@@H]1NCCOc2ccccc2CCCNC(=O)[C@@H](Cc2ccccc2)NC(=O)[C@H](C)N(C)C1=O |  | 580 |  |
| CC[C@H](C)[C@@H]1NCCCc2ccccc2CCNC(=O)[C@@H](Cc2ccccc2)NC(=O)[C@@H](C)N(C)C1=O |  | 400 |  |
| CC[C@H](C)[C@@H]1NCCOc2ccccc2CCCNC(=O)[C@@H](Cc2ccccc2)NC(=O)[C@@H](C)N(C)C1=O |  | 6.4 |  |
| C[C@@H]1CN[C@@H](C2CC2)C(=O)N(C)[C@H](C)C(=O)N[C@H](Cc2ccc(F)cc2)C(=O)NCCCc2ccc(F)cc2O1 |  | 61 | half-life [1]: 66 min; EC50 (Rattus norvegicus): 1.38 mg/kg; Cmax [7]: 750 nM; clearance [4]: 9 mL/min/kg; Vd [5]: 0.9 L/kg; AUC(0-inf) [8]: 2.08 µM·h; bioavailability [9]: 15% |
| CC[C@H](C)[C@@H]1NCCOc2ccccc2CCCNC(=O)[C@@H](CCc2ccccc2)NC(=O)[C@@H](C)N(C)C1=O |  | 43 |  |
| CC[C@H]1NC(=O)[C@H]([C@@H](C)CC)NC[C@@H](C)Oc2ccccc2CCCNC(=O)[C@@H](Cc2ccccc2)NC1=O |  | 35 |  |
| C[C@@H]1CN[C@@H](C2CC2)C(=O)N(C)[C@H](C)C(=O)N[C@H](Cc2ccc(Cl)cc2)C(=O)NCCCc2ccccc2O1 | 18 | 15 | half-life [1]: 41 min; EC50 (Rattus norvegicus): 0.84 mg/kg; Cmax [7]: 670 nM; clearance [4]: 24 mL/min/kg; Vd [5]: 1.4 L/kg; AUC(0-inf) [8]: 1.23 µM·h; bioavailability [9]: 22% |
| C[C@@H]1C(=O)N[C@H](Cc2ccc(F)cc2)C(=O)NCCCc2ccccc2OCCN[C@@H](C2CC2)C(=O)N1C |  | 7.3 | half-life [1]: 14 min; clearance [4]: 72 mL/min/kg; Vd [5]: 1.4 L/kg |
| CCC[C@H](NCCOc1ccccc1/C=C/CNC(C)=O)C(=O)N(C)CC(=O)N[C@H](Cc1ccccc1)C(N)=O |  | > 10000 |  |
| Cc1ccc(C[C@H]2NC(=O)[C@@H](C)N(C)C(=O)[C@H](C3CC3)NCCOc3ccccc3CCCNC2=O)cc1 | 8.2 | 5 |  |
| C[C@@H]1C(=O)N[C@H](Cc2cccc(F)c2)C(=O)NCCCc2ccccc2OCCN[C@@H](C2CC2)C(=O)N1C |  | 21 |  |
| CCC[C@@H]1NC[C@@H](C)Oc2ccccc2CCCNC(=O)[C@@H](Cc2ccc(F)cc2)NC(=O)[C@@H](C)N(C)C1=O |  | 34 | half-life [1]: 29 min; solubility [3]: 100 µg/mL (≈ 185 µM); clearance [4]: 41 mL/min/kg; Vd [5]: 1.7 L/kg |
| C[C@@H]1C(=O)N[C@H](Cc2ccc(F)cc2)C(=O)NCCCc2cccc3c2O[C@H](CC3)CN[C@@H](C2CC2)C(=O)N1C | 85 | 0.9 | half-life [1]: 59 min; clearance [4]: 13 mL/min/kg; Vd [5]: 1.1 L/kg |

| SMILES | EC50 [2] [nM] | Ki [6] [nM] | further results |
| --- | --- | --- | --- |
| CCC[C@@H]1NCCOc2ccccc2CCCNC(=O)[C@@H](Cc2ccccc2)NC(=O)[C@@H](C)NC1=O |  | 500 |  |
| CCC[C@@H]1NCCOc2ccccc2CCCNC(=O)[C@@H](Cc2ccc(O)cc2)NC(=O)CN(C)C1=O | 39 | 120 |  |
| C[C@@H]1C(=O)N[C@H](Cc2ccc(F)cc2)C(=O)NCCCc2ccccc2O[C@@H](C)CN[C@@H](C2CC2)C(=O)N1C | 26 | 56 |  |
| CC[C@H](C)[C@@H]1NCCCc2ccccc2CCCNC(=O)[C@@H](Cc2ccccc2)NC(=O)[C@@H](C)N(C)C1=O |  | 81 |  |
| CC(C)C[C@@H]1NCCOc2ccccc2CCCNC(=O)[C@@H](Cc2ccccc2)NC(=O)[C@@H](C)N(C)C1=O |  | 25 |  |
| CC[C@H](C)[C@@H]1NCCOc2ccccc2CCNC(=O)[C@@H](Cc2ccccc2)NC(=O)[C@@H](C)N(C)C1=O | 530 | 210 |  |
| C[C@@H]1C(=O)N[C@H](Cc2ccccc2)C(=O)NCCCc2ccccc2OCCN[C@@H](C2CC2)C(=O)N1C | 23 | 4.4 | pKa [10]: 6.72 |
| C[C@@H]1C(=O)N[C@H](Cc2ccc(C(F)(F)F)cc2)C(=O)NCCCc2ccccc2OCCN[C@@H](C2CC2)C(=O)N1C | 11 | 7 |  |
| C[C@@H]1C(=O)N[C@H](Cc2ccc(F)cc2)C(=O)NCCCc2cccc3c2O[C@@H](CC3)CN[C@@H](C2CC2)C(=O)N1C |  | 19 |  |
| CCC[C@@H]1NCCOc2ccccc2CCCNC(=O)[C@H](Cc2ccccc2)NC(=O)CN(C)C1=O |  | 380 |  |
| C[C@@H]1CN[C@@H](C2CC2)C(=O)N(C)[C@H](C)C(=O)N[C@H](Cc2ccccc2)C(=O)NCCCc2ccccc2O1 |  | 34 | half-life [1]: 32 min; clearance [4]: 25 mL/min/kg; Vd [5]: 1.3 L/kg |
| C[C@@H]1C(=O)N[C@H](Cc2ccccc2F)C(=O)NCCCc2ccccc2OCCN[C@@H](C2CC2)C(=O)N1C |  | 6.2 |  |
| CC[C@H](C)[C@@H]1NC[C@@H](C)Oc2ccccc2CCCNC(=O)[C@@H](Cc2ccc(F)cc2)NC(=O)[C@@H](C)N(C)C1=O |  | 32 | half-life [1]: 44 min; solubility [3]: 100 µg/mL (≈ 180 µM); clearance [4]: 40 mL/min/kg; Vd [5]: 2.5 L/kg |
| CCC[C@H]1NCCOc2ccccc2CCCNC(=O)[C@@H](Cc2ccccc2)NC(=O)CN(C)C1=O |  | 1200 |  |
| CC1COc2ccccc2CCCNC(=O)[C@@H](Cc2ccc(F)cc2)NC(=O)[C@@H](C)N(C)C(=O)[C@H](C2CC2)N1 (mixture of isomers) | 760 | 9 |  |
| CCC[C@@H]1NCCOc2ccccc2CCCNC(=O)[C@@H](Cc2ccccc2)NC(=O)[C@@H](C)N(C)C1=O | 40 | 16 | pKa [10]: 6.45 |
| CC[C@H](C)[C@@H]1NCCCC/C=C/CCNC(=O)[C@@H](Cc2ccccc2)NC(=O)[C@@H](C)N(C)C1=O (mixture of isomers) | 310 | 160 |  |
| CC[C@H](C)[C@@H]1NCCCCCCCCNC(=O)[C@@H](Cc2ccccc2)NC(=O)[C@@H](C)N(C)C1=O |  | 1500 |  |
| CC[C@H](C)[C@@H]1NCCCc2ccccc2CCCCNC(=O)[C@@H](Cc2ccccc2)NC(=O)[C@@H](C)N(C)C1=O | 360 | 78 |  |
| CC[C@H](C)[C@@H]1NC[C@@H](C)Oc2ccccc2CCCNC(=O)[C@@H](Cc2ccccc2)NC(=O)[C@@H](C(C)C)NC1=O |  | 380 |  |
